Measurements published in ChEMBL document CHEMBL2311378, “Synthesis and biological activity against Trypanosoma cruzi of substituted 1,4-naphthoquinones” (Eur J Med Chem, 2013).

Columns and labels:
Trypanosoma cruzi [1] = assay: Antitrypanosomal activity against Trypanosoma cruzi Y bloodstream trypomastigotes isolated from infected Swiss mouse blood assessed as lysis level after 24 hrs; type: functional, organism-based
How it was run: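 Infected mouse blood diluted with healthy mouse blood to 10⁶ trypomastigotes ml⁻¹. Compounds dissolved in DMSO, added to the blood, and incubated at 4 °C for 24 h. Remaining trypomastigotes were counted. Run in triplicate alongside DMSO and crystal violet controls. IC50 is the concentration lysing 50% of parasites.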

Trypanosoma cruzi [2] = assay: Antitrypanosomal activity against Trypanosoma cruzi Y bloodstream trypomastigotes isolated from infected Swiss mouse blood assessed as lysis level at 32.0 uM after 24 hrs; type: functional
Trypanosoma cruzi [3] = assay: Antitrypanosomal activity against Trypanosoma cruzi Y bloodstream trypomastigotes isolated from infected Swiss mouse blood assessed as lysis level at 2.0 uM after 24 hrs; type: functional
Trypanosoma cruzi [4] = assay: Antitrypanosomal activity against Trypanosoma cruzi Y bloodstream trypomastigotes isolated from infected Swiss mouse blood assessed as lysis level at 8.0 uM after 24 hrs; type: functional
Trypanosoma cruzi [5] = assay: Antitrypanosomal activity against Trypanosoma cruzi Y bloodstream trypomastigotes isolated from infected Swiss mouse blood assessed as lysis level at 0.5 uM after 24 hrs; type: functional

Structure (SMILES)	IC50 (Trypanosoma cruzi [1])	Activity (Trypanosoma cruzi [2])	Activity (Trypanosoma cruzi [3])	Activity (Trypanosoma cruzi [4])	Activity (Trypanosoma cruzi [5])
CCCCCCCC/C=C/CCCCCCCC1=C(O)C(=O)c2ccccc2C1=O	10.6 µM	57.6%	22.5%	51.3%	13.1%
CCCCCCCC/C=C/CCCCCCCC1=C(C)C(=O)c2ccccc2C1=O	32.6 µM	34%	25.1%	35.1%	27.2%
CCCCCCCC/C=C/CCCCCCCC1=CC(=O)c2ccccc2C1=O	8.1 µM	49.2%	45.5%	46.1%	37.2%
CCCCC/C=C\C/C=C/CCCCCCCC1=C(O)C(=O)c2ccccc2C1=O	7.8 µM	50.8%	47.6%	42.9%	44.5%
CCCCC/C=C/C/C=C/CCCCCCCC1=C(C)C(=O)c2ccccc2C1=O	16.9 µM	44.5%	25.6%	47.1%	15.2%
CCCCC/C=C/C/C=C/CCCCCCCC1=CC(=O)c2ccccc2C1=O	26.4 µM	49.2%	7.8%	30.9%	0%
CCCCCCCC1=C(CCCCCCC)C(=O)c2ccccc2C1=O	124 µM	18.3%	8.9%	10.6%	8.1%
O=C1C(CCCCc2ccccc2)=C(CCCCc2ccccc2)C(=O)c2ccccc21	25.1 µM	44%	21.5%	35.1%	3%
COc1ccc(C(CC(=O)O)C2=C(C)C(=O)c3ccccc3C2=O)cc1 (racemic)	17.4 µM	55%	24.6%	34%	12%
COc1ccc(C(CC(=O)O)C2=CC(=O)c3ccccc3C2=O)cc1 (racemic)	48.5 µM	38.7%	10.5%	14.1%	0%
CN(C)c1ccc(C(=C2C=CC(=[N+](C)C)C=C2)c2ccc(N(C)C)cc2)cc1 [GENTIAN VIOLET]	31 µM	–	–	–	–
O=C1C=C(O)C(=O)c2ccccc21 [LAWSONE]	> 2500 µM	–	–	–	–
